In ChEMBL document CHEMBL4715773, “New Inhibitors of Indoleamine 2,3-Dioxygenase 1: Molecular Modeling Studies, Synthesis, and Biological Evaluation” (J Med Chem, 2016):
Activity calls are given as the source filed them. The rule behind the calls is not given here.

Experiments:
[1] = target: T1, Indoleamine 2,3-dioxygenase 1 (Homo sapiens, UniProt P14902); assay: Inhibition of human IDO1 incubated for 60 mins in presence of L-tryptophan by HPLC analysis
Method in brief: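 Recombinant human IDO1 (10 μg/mL) was assayed in 50 mM potassium phosphate pH 6.5 with 10 mM ascorbate, 10 μM methylene blue and 100 μg/mL catalase. Reaction was started with 200 μM L-Trp and run at 37 °C for 60 min. It was stopped with TCA, then held at 50 °C for 15 min to hydrolyse N-formylkynurenine. Kynurenine was measured by reversed-phase HPLC at 360 nm; triplicate determinations averaged.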
Target sequence in this assay (P14902 whole entry): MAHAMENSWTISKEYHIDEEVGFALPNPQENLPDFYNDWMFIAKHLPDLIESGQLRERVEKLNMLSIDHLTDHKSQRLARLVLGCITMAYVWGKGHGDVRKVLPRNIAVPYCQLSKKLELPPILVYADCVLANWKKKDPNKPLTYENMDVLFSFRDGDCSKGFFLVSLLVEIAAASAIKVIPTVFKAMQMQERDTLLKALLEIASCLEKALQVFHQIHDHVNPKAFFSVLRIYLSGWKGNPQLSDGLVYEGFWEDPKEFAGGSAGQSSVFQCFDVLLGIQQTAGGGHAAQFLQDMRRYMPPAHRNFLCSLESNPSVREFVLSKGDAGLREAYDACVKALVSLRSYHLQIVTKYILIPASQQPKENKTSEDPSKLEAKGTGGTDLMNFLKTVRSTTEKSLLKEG

HT-29 [2] = assay: Growth inhibition of human HT-29 cells assessed as cell viability at 10 uM incubated for 24 hrs by MTT assay; assay type: functional; details: read-out: Activity
Method in brief: (§1)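 Cells grown in DMEM (4.5 g/L glucose) with 10% FBS, penicillin/streptomycin and 2 mM glutamine, seeded and allowed 24 h to attach, then exposed 24 h to compound. The range was 5–80 μM or 2.5–80 μM. MTT (500 μM in PBS) was added for 3 h at 37 °C in the dark. Formazan was dissolved in propan-2-ol/0.04 N HCl and read at 550 nm. Viability is given as % of 0.1% DMSO control; three independent experiments in triplicate.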

HCT-116 [3] = assay: Induction of cell cycle arrest in human HCT116 cells assessed as increase of accumulation at G2/M phase at 20 uM incubated for 24 hrs by […] staining based flow cytometry; assay type: functional
Method in brief: (§2)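 Cells in DMEM/10% FBS were treated 24 h at 20, 10 or 2.5 μM alongside a 0.1% DMSO vehicle, then stained with propidium iodide for DNA content by flow cytometry, acquiring at least 10000 cells per sample. G0/G1, S and G2/M fractions are expressed as fold change versus DMSO. Values are mean ± SD of three independent experiments.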

HCT-116 [4] = assay: Reversible induction of cell cycle arrest in human HCT-116 cells assessed as increase of accumulation at G2/M phase at 10 uM incubated for 24 hrs and harvested after further 24 hrs recovery in drug-free medium by […] staining based flow cytometry; assay type: functional
Method in brief: (§3)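 Cells were exposed 24 h to 20, 10 or 2.5 μM or to 0.1% DMSO, then washed into drug-free medium for a further 24 h before harvest. DNA content was measured by propidium iodide flow cytometry on at least 10000 cells per sample. G2/M and other phase fractions are given as fold change versus DMSO, as mean ± SD of three independent experiments.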

HT-29 [5] = assay: Induction of cell cycle arrest in human HT-29 cells assessed as increase of accumulation at G2/M phase at 20 uM incubated for 24 hrs by […] staining based flow cytometry; assay type: functional; details: dose 10.0 µM, in the assay text read “at 10 uM” for “at 20 uM”; method in brief: as §2
HCT-116 [6] = assay: Growth inhibition of human HCT116 cells incubated for 24 hrs by MTT assay; assay type: functional, cell-based; method in brief: as §1
HT-29 [7] = assay: Induction of cell death in human HT-29 cells assessed as reduction in beta-catenin expression at 10 uM incubated for 24 hrs by Western blot analysis
[8] = target: T1, Indoleamine 2,3-dioxygenase 1; assay: Inhibition of human IDO1 at 100 uM incubated for 60 mins in presence of L-tryptophan by HPLC analysis relative to control
Target sequence in this assay (P14902 whole entry, looked up): as the sequence (P14902 whole entry) above

HCT-116 [9] = assay: Induction of cell death in human HCT-116 cells assessed as reduction in Bcl-xL expression at 10 uM incubated for 24 hrs by Western blot analysis; assay type: functional, cell-based; details: dose 20.0 µM, in the assay text read “at 20 uM” for “at 10 uM”
Method in brief: (§4)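 Cells were treated 24 h with compound or DMSO, then lysed in RIPA-type buffer (50 mM Tris pH 7.4, 150 mM NaCl, 0.1% SDS, 1% deoxycholate, 1% Triton X-100, 5 mM EDTA, protease inhibitors). Protein was quantified by Bradford, run on 12% SDS-PAGE and transferred to PVDF. Blots were probed overnight at 4 °C for Mcl1, Bcl-xL (1:1000), β-catenin (1:500) and β-actin loading control (1:5000), with HRP secondary and ECL detection.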

HT-29 [10] = assay: Growth inhibition of human HT-29 cells incubated for 24 hrs by MTT assay; assay type: functional, cell-based; method in brief: as §1
HCT-116 [11] = assay: Induction of cell death in human HCT-116 cells assessed as reduction in beta-catenin expression at 10 uM incubated for 24 hrs by Western blot analysis; assay type: functional, cell-based; details: dose 20.0 µM, in the assay text read “at 20 uM” for “at 10 uM”; method in brief: as §4
HT-29 [12] = assay: Induction of cell death in human HT-29 cells assessed as reduction in Mcl1 expression at 10 uM incubated for 24 hrs by Western blot analysis
HCT-116 [13] = assay: Growth inhibition of human HCT116 cells assessed as cell viability at 20 uM incubated for 24 hrs by MTT assay; assay type: functional; details: read-out: Activity; method in brief: as §1
HCT-116 [14] = assay: Induction of cell death in human HCT-116 cells assessed as reduction in Mcl1 expression at 10 uM incubated for 24 hrs by Western blot analysis; assay type: functional, cell-based; details: dose 20.0 µM, in the assay text read “at 20 uM” for “at 10 uM”; method in brief: as §4
HT-29 [15] = assay: Reversible induction of cell cycle arrest in human HT-29 cells assessed as increase of accumulation at G2/M phase at 20 uM incubated for 24 hrs and harvested after further 24 hrs recovery in drug-free medium by […] staining based flow cytometry; assay type: functional; method in brief: as §3
HT-29 [16] = assay: Induction of cell death in human HT-29 cells assessed as reduction in Bcl-xL expression at 10 uM incubated for 24 hrs by Western blot analysis
HT-29 [17] = assay: Induction of cell death in human HT-29 cells assessed as reduction in Mcl1 expression at 2.5 uM incubated for 24 hrs by Western blot analysis; assay type: functional, cell-based; method in brief: as §4
HT-29 [18] = assay: Growth inhibition of human HT-29 cells assessed as cell viability at 2.5 uM incubated for 24 hrs by MTT assay; assay type: functional; details: read-out: Activity; method in brief: as §1
HCT-116 [19] = assay: Growth inhibition of human HCT116 cells assessed as cell viability at 10 uM incubated for 24 hrs by MTT assay; assay type: functional; details: read-out: Activity; method in brief: as §1
HCT-116 [20] = assay: Induction of cell cycle arrest in human HCT116 cells assessed as increase of accumulation at G2/M phase at 10 uM incubated for 24 hrs by […] staining based flow cytometry; assay type: functional; method in brief: as §2
HT-29 [21] = assay: Reversible induction of cell cycle arrest in human HT-29 cells assessed as increase of accumulation at G2/M phase at 10 uM incubated for 24 hrs and harvested after further 24 hrs recovery in drug-free medium by […] staining based flow cytometry; assay type: functional; method in brief: as §3
HT-29 [22] = assay: Induction of cell cycle arrest in human HT-29 cells assessed as increase of accumulation at G2/M phase at 2.5 uM incubated for 24 hrs by […] staining based flow cytometry; assay type: functional; method in brief: as §2
HT-29 [23] = assay: Induction of cell death in human HT-29 cells assessed as reduction in beta-catenin expression at 10 uM incubated for 24 hrs by Western blot analysis; assay type: functional, cell-based; details: dose 2.5 µM, in the assay text read “at 2.5 uM” for “at 10 uM”; method in brief: as §4
HT-29 [24] = assay: Induction of cell death in human HT-29 cells assessed as reduction in Mcl1 expression at 10 uM incubated for 24 hrs by Western blot analysis; assay type: functional, cell-based; details: dose 2.5 µM, in the assay text read “at 2.5 uM” for “at 10 uM”; method in brief: as §4
HT-29 [25] = assay: Induction of cell death in human HT-29 cells assessed as reduction in Bcl-xL expression at 2.5 uM incubated for 24 hrs by Western blot analysis; assay type: functional, cell-based; method in brief: as §4
HT-29 [26] = assay: Induction of cell death in human HT-29 cells assessed as reduction in beta-catenin expression at 2.5 uM incubated for 24 hrs by Western blot analysis; assay type: functional, cell-based; method in brief: as §4
HCT-116 [27] = assay: Reversible induction of cell cycle arrest in human HCT-116 cells assessed as increase of accumulation at G2/M phase at 2.5 uM incubated for 24 hrs and harvested after further 24 hrs recovery in drug-free medium by […] staining based flow cytometry; assay type: functional; method in brief: as §3
HT-29 [28] = assay: Induction of cell death in human HT-29 cells assessed as reduction in Bcl-xL expression at 10 uM incubated for 24 hrs by Western blot analysis; assay type: functional, cell-based; details: dose 2.5 µM, in the assay text read “at 2.5 uM” for “at 10 uM”; method in brief: as §4

In the case of `Clc1ccc2[nH]cc(Sc3ccccc3)c2c1`, the IC50 [1] is reported as > 200 µM.
`Cc1ccccc1Sc1c[nH]c2ccc(Cl)cc12` was tested, and the IC50 [1] was 21 µM.
With `COc1ccccc1C(=O)c1c[nH]c2ccc(Cl)cc12` the IC50 [1] was > 200 µM.
`Cc1cccc(Sc2c[nH]c3ccc(Cl)cc23)c1` gave an IC50 [1] of 100 µM.
Compound `COc1cc(OC)cc(Sc2c(C)[nH]c3ccc(Cl)cc23)c1` has an IC50 [1] of 45 µM.
Compound `COc1cc(OC)cc(Sc2c[nH]c3cccc(Cl)c23)c1` has an IC50 [1] of 52 µM.
For `CCOc1ccc2[nH]cc(Sc3ccccc3OC)c2c1`, the IC50 [1] was > 200 µM.
`COc1cc(Sc2c[nH]c3ccc(Cl)cc23)cc(OC)c1OC` was tested, and the IC50 [1] was 40 µM.
Compound `COc1ccc(Sc2c[nH]c3ccc(Cl)cc23)cc1` has an IC50 [1] of 16 µM.
`COc1cccc(Sc2c[nH]c3ccc(Cl)cc23)c1` was tested, and the IC50 [1] was 21 µM.
With `COc1ccccc1Sc1c[nH]c2ccc(F)cc12` the IC50 [1] was 32 µM.
With `COc1cc(OC)cc(Sc2c[nH]c3ncccc23)c1` the IC50 [1] was > 200 µM.
With `COC(=O)c1[nH]c2ccc(Cl)cc2c1Sc1ccccc1OC` the IC50 [1] was > 200 µM.
With `Cc1ccc(Sc2c[nH]c3ccc(Cl)cc23)cc1` the IC50 [1] was > 200 µM.
For `COc1ccccc1Sc1c[nH]c2ccc(Cl)cc12`, the viability at 10 µM (HT-29 [2]) was 40%, the Activity (HCT-116 [3]) was “Active” and the Activity (HCT-116 [4]) was “Active”. The Activity (HT-29 [5]) was “Active”, the “growth inhibition (GI)” value (HCT-116 [6]) was “Dose-dependent effect” and the Activity (HT-29 [7]) was “Active”. For the same compound, the inhibition [8] was 80%, the Activity (HCT-116 [9]) was “Active” and the “growth inhibition (GI)” value (HT-29 [10]) was “Dose-dependent effect”. The Activity (HCT-116 [11]) was “Active”, the IC50 [1] was 17.5 µM and the Activity (HT-29 [12]) was “Active”. For the same compound, the viability at 20 µM (HCT-116 [13]) was 40%, the Activity (HCT-116 [14]) was “Active” and the Activity (HT-29 [15]) was “Active”. The Activity (HT-29 [16]) was “Active”.
For `COc1ccccc1Sc1c[nH]c2ccc(I)cc12`, the IC50 [1] was 45 µM.
Compound `COc1ccccc1Sc1c[nH]c2ccc(Br)cc12` has an IC50 [1] of 24 µM.
In the case of `COc1cc(OC)cc(Sc2c[nH]c3ccccc23)c1`, the IC50 [1] is reported as 25 µM.
In the case of `COc1ccccc1Cc1c[nH]c2ccc(Cl)cc12`, the IC50 [1] is reported as 63 µM.
`COc1cc(OC)cc(Sc2c[nH]c3c(Cl)cccc23)c1` was tested, and the IC50 [1] was > 200 µM.
In the case of `Cc1cc(C)cc(Sc2c[nH]c3ccc(Cl)cc23)c1`, the IC50 [1] is reported as 20 µM.
With `COc1ccccc1S(=O)(=O)c1c[nH]c2ccc(Cl)cc12` the IC50 [1] was > 200 µM.
`COc1cc(OC)cc(Sc2c[nH]c3ccc(Cl)cc23)c1` was tested, and the Activity (HT-29 [17]) was “Active”, the viability at 2.5 µM (HT-29 [18]) was 40% and the “growth inhibition (GI)” value (HCT-116 [6]) was “Dose-dependent effect”. The viability at 10 µM (HCT-116 [19]) was 40%, the Activity (HCT-116 [20]) was “Active” and the Activity (HT-29 [21]) was “Active”. The Activity (HT-29 [22]) was “Active”, the Activity (HT-29 [23]) was “Active” and the Activity (HT-29 [24]) was “Active”. The Activity (HT-29 [25]) was “Active”, the Activity (HT-29 [26]) was “Active” and the “growth inhibition (GI)” value (HT-29 [10]) was “Dose-dependent effect”. The IC50 [1] was 7 µM, the Activity (HCT-116 [27]) was “Active” and the Activity (HT-29 [28]) was “Active”.
Work on `COc1cc(OC)cc(Sc2c[nH]c3c(Cl)c(Cl)ccc23)c1` yielded an IC50 [1] of 90 µM.
`COc1cc(OC)cc(Sc2c[nH]c3cc(Cl)ccc23)c1` was tested, and the IC50 [1] was 15 µM.
In the case of `COc1ccc(Sc2c[nH]c3ccc(Cl)cc23)c(OC)c1`, the IC50 [1] is reported as > 50 µM.
